# Screening data from PubChem BioAssay.
# This is a sample that favours compounds with a hit; in the whole collection about 4.4% have one here.
# MPTP block = inhibitors of mitochondrial permeability transition pore | isolated mouse mitochondria, Ca2+ swelling absorbance, 30 min | 1.4% of 360,000 active | inhibition, % at 10 µM;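 active = inhibition of 50% or more, scaled per plate between neutral and stimulator controls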
# GRIN3A LBD mod = modulates the human NR3A ligand-binding domain; 2.5% of 340,000 active; AID 1259313; NR3A LBD differential scanning fluorimetry, Tm shift; 0% = protein alone, 100% = glycine-bound protein; Tm shift relative to glycine control, % at 25 µM;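 active = melting temperature shift of at least 10% of the positive control shift, at one fixed dose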
# EBI2 block = antagonists of human EBI2 receptor | P32249 | EBI2 beta-arrestin recruitment, luminescence, 7a,25-OHC stimulated | 0.81% of 360,000 active | inhibition, % at 5 µM; in the data active = inhibition above about 38%;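 also: enzyme fragment complementation signal reports receptor beta-arrestin coupling in cells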
# Target sequence (P32249 whole entry, looked up, the tested form may be a part): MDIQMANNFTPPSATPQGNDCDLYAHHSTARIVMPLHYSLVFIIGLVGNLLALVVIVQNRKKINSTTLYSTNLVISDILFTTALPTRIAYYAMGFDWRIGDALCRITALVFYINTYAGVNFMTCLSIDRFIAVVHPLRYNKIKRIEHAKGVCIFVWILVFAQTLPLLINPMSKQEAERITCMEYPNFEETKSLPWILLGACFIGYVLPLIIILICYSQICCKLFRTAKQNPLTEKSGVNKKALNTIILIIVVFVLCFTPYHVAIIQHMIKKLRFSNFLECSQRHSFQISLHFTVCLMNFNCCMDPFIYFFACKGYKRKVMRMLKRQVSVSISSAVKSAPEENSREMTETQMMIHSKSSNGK
# SENP1 inh = blocks the human SENP1 SUMO protease catalytic domain | inhibition, % at 10 µM | recombinant SENP1 catalytic domain, CyPet-SUMO1-YPet FRET cleavage | 0.21% of 360,000 active;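 active = inhibition at least 30% at 10 µM, raw YFP signal under a set limit, fluorescence ratio 0.5 to 1.5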
#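 Assay system: hSENP1 catalytic domain, recombinant. Amount: SENP1 enzyme, 20 pM final. Schedule: 50 min reaction, RT, dark. Technique: FRET, CFP and YFP emission. Control set: no-enzyme wells low, DMSO-plus-enzyme wells high control.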
# EBI2 antag conf = EBI2 (human) antagonism, single concentration confirmation; inhibition, % at 5 µM; 29% of 2,400 active; shares compounds with EBI2 block; EBI2 beta-arrestin luminescence, 7a,25-OHC antagonism;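 active = inhibition of at least 50%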
# EBI2 agonist = EBI2 agonism counter-screen; shares compounds with EBI2 block; EBI2-expressing cells, agonist mode, luminescence, 60 min; 0% vehicle, 100% 7α,25-dihydroxycholesterol control; activation, % at 5 µM; 2,400 tested, under 10 active; AID 652000;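 active = activation of at least 50%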
# bGal cs = counter-screen for EBI2 antagonists: E. coli beta-galactosidase inhibition | shares compounds with EBI2 block | purified beta-galactosidase, luminescent Galacton Star, 15 min | inhibition, % at 5 µM | 1% of 2,400 active;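 active = replicate-average signal at least 3 plate SD below neutral wells, shown as high inhibition, flagging enzyme-inhibiting false positives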;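 also: higher means stronger loss of beta-gal luminescence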
# A number is an active result; i = inactive; nt = not tested or not shown.
SMILES,MPTP block,GRIN3A LBD mod,EBI2 block,SENP1 inh,EBI2 antag conf,EBI2 agonist,bGal cs
CC(C)C[C@H]1CNC(=S)N1C[C@H]1CCCN1C[C@H](CC(C)C)N1C[C@H](Cc2ccc(O)cc2)N(CCc2ccccc2)C1=S,i,nt,43,i,i,i,i
CC(=O)N1CCc2c(sc(NC(=O)c3ccc([N+](=O)[O-])o3)c2C#N)C1,i,i,i,i,nt,nt,nt
O=C(COc1ccc(Cl)cc1)N1CCN(S(=O)(=O)c2ccccc2)CC1,i,i,86.8,i,67.8,i,i
COc1ccccc1N1CCN(CC(=O)c2c(C)[nH]c3cc(C)ccc23)CC1,i,i,40,i,i,i,i
CC(C)C[C@@H](CN1CCC[C@@H]1CN1C(=S)NC[C@@H]1Cc1ccc(O)cc1)N1C[C@H](Cc2ccccc2)N(CCc2ccccc2)C1=S,i,nt,47,i,i,i,i
COc1ccccc1N1CCN(C(=O)c2ccc3[nH]c(C)c(C)c3c2)CC1,i,i,76,i,i,i,i
COc1ccc(CCn2c(O)c(C3=c4ccccc4=NC3=O)sc2=S)cc1OC,i,i,i,i,nt,nt,nt
CCOC(=O)C1CCN(C(=O)N(CC)CC)CC1,i,i,i,i,nt,nt,nt
Cc1ccc(CNC(=O)C2=CCN(S(=O)(=O)c3ccc(C)cc3)CC2)cc1,i,nt,66,i,i,i,i
COC(=O)c1cccc(NS(=O)(=O)c2ccc(OC)c(C(=O)N3CCOCC3)c2)c1C,i,i,i,i,nt,nt,nt
O=C(/C=C/c1ccc([N+](=O)[O-])cc1)N1CCN(Cc2ccccc2)CC1,i,i,90,i,64,i,i
O=c1[nH]c(CN2CCN(S(=O)(=O)/C=C/c3ccccc3)CC2)nc2ccccc12,i,i,46,i,i,i,i
COc1ccc(NC(=O)N2CCN(c3ccc([N+](=O)[O-])cc3)CC2)cc1,i,i,62,i,i,i,i
Cc1cccc(N(C)c2ncnc3onc(-c4ccc(F)cc4)c23)c1C,i,i,63,i,i,i,i
O=C(/C=C/c1ccccc1)NC(=O)c1ccccc1O,i,i,i,i,nt,nt,nt
O=C(/C=C/c1ccc(OCc2ccccc2)c(OCc2ccccc2)c1)c1cccnc1,i,i,46,i,i,i,i
CN1C(=O)C(O)(CC(=O)c2ccccn2)c2cc(Br)ccc21 (centres undefined),i,i,36,i,i,i,i
NNC(=S)Nc1ccc(S(=O)(=O)N2CCCCC2)cc1,i,i,44,i,i,i,i
Cc1ccc(C)c(S(=O)(=O)N2CCCOC2CNC(=O)C(=O)NC2CCCC2)c1 (centres undefined),i,i,i,i,nt,nt,nt
O=C(/C=C/c1ccc(F)cc1)NNC(=O)CCN1CCN(Cc2ccccc2)CC1,i,i,42,i,i,i,i
Clc1ccc(-c2csc3ncnc(N4CCc5ccccc5C4)c23)cc1,i,i,44,i,i,i,i
Cc1cccnc1NCc1ccc(O)c2ncccc12,i,i,56,i,i,i,i
CCN(CC(=O)NCc1ccc(Cl)cc1)C(=O)COc1cccc(Cl)c1,i,i,i,i,nt,nt,nt
CC(C(=O)c1ccc(Br)cc1)[n+]1cccc(NC(=O)c2ccccc2)c1 (centres undefined),i,i,i,i,nt,nt,nt
CCN(CC)C(=O)C1=C(C)N(Cc2ccc(OC)cc2)C(=O)C(CC(=O)NCc2cccs2)C1 (centres undefined),i,nt,i,i,nt,nt,nt
COc1ccc(C2CC(=O)Oc3cc(O)cc(O)c32)cc1 (centres undefined),i,i,i,i,nt,nt,nt
Cc1ccc2nc(C3CCN(C(=O)NCc4ccccc4)CC3)[nH]c2c1,i,i,i,i,nt,nt,nt
